# According to ChEMBL document CHEMBL3734701, “Synthesis and antibacterial activity of 4″-O-(trans-β-arylacrylamido)carbamoyl azithromycin analogs” (2015):
# Assays:
# Type in all cases: functional
# Streptococcus pyogenes [1] = assay: Antibacterial activity against clinically isolated erythromycin-resistant Streptococcus pyogenes R2 by broth microdilution method
# Summary of the method: (§1)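 MICs measured in vitro by broth microdilution following NCCL recommendations, against a Gram-positive panel of sensitive and resistant strains. Azithromycin and clarithromycin were tested alongside as references.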
# Staphylococcus aureus [2] = assay: Antibacterial activity against methicillin-susceptible Staphylococcus aureus ATCC 29213 by broth microdilution method; summary of the method: as §1
# Streptococcus pneumoniae [3] = assay: Antibacterial activity against erythromycin-resistant Streptococcus pneumoniae AB11 expressing ermB and mefA genes by broth microdilution method; summary of the method: as §1
# Streptococcus pneumoniae [4] = assay: Antibacterial activity against erythromycin-resistant Streptococcus pneumoniae A22072 expressing mefA gene by broth microdilution method; summary of the method: as §1
# Staphylococcus aureus [5] = assay: Antibacterial activity against clinically isolated penicillin-resistant Staphylococcus aureus by broth microdilution method
# Summary of the method: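 Clinical penicillin-resistant S. aureus isolate, not further characterized, tested in a Gram-positive panel. MIC was measured by broth microdilution following NCCL recommendations, with azithromycin and clarithromycin as references.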
# Staphylococcus aureus [6] = assay: Antibacterial activity against erythromycin-susceptible Staphylococcus aureus ATCC 25923 by broth microdilution method
# Summary of the method: (§2)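 Broth microdilution MIC following the NCCL-recommended method. Panel of sensitive and resistant Gram-positive strains: S. pyogenes S2 (erythromycin-susceptible clinical isolate), S. aureus ATCC25923 and S. pneumoniae ATCC49619 (erythromycin-susceptible). Azithromycin and clarithromycin were run alongside as references.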
# Streptococcus pneumoniae [7] = assay: Antibacterial activity against erythromycin-resistant Streptococcus pneumoniae B1 expressing ermB gene by broth microdilution method; summary of the method: as §1
# Streptococcus pyogenes [8] = assay: Antibacterial activity against clinically isolated erythromycin-susceptible Streptococcus pyogenes S2 by broth microdilution method; summary of the method: as §2
# Streptococcus pneumoniae [9] = assay: Antibacterial activity against erythromycin-susceptible Streptococcus pneumoniae ATCC 49619 by broth microdilution method; summary of the method: as §2
Compound,MIC (Streptococcus pyogenes [1]) [µg/mL],MIC (Staphylococcus aureus [2]) [µg/mL],MIC (Streptococcus pneumoniae [3]) [µg/mL],MIC (Streptococcus pneumoniae [4]) [µg/mL],MIC (Staphylococcus aureus [5]) [µg/mL],MIC (Staphylococcus aureus [6]) [µg/mL],MIC (Streptococcus pneumoniae [7]) [µg/mL],MIC (Streptococcus pyogenes [8]) [µg/mL],MIC (Streptococcus pneumoniae [9]) [µg/mL]
CC[C@@H]1OC(=O)[C@H](C)[C@@H](O[C@H]2C[C@@](C)(OC)[C@@H](OC(=O)NNC(=O)/C=C/c3cc(OC)c(OC)c(OC)c3)[C@H](C)O2)[C@@H](C)[C@@H](O[C@@H]2O[C@H](C)C[C@H](N(C)C)[C@H]2O)[C@](C)(O)C[C@@H](C)CN(C)[C@H](C)[C@@H](OC(=O)NCc2ccccc2)[C@]1(C)O,64,4,16,2,4,1,32,1,0.5
CC[C@@H]1OC(=O)[C@H](C)[C@@H](O[C@H]2C[C@@](C)(OC)[C@@H](OC(=O)NNC(=O)/C=C/c3ccccc3OC)[C@H](C)O2)[C@@H](C)[C@@H](O[C@@H]2O[C@H](C)C[C@H](N(C)C)[C@H]2O)[C@](C)(O)C[C@@H](C)CN(C)[C@H](C)[C@@H](OC(=O)NCc2ccc(OC)cc2)[C@]1(C)O,64,4,8,0.25,4,1,4,0.25,0.25
CC[C@H]1OC(=O)[C@@H](C)[C@H](O[C@@H]2C[C@](C)(OC)[C@H](OC(=O)NNC(=O)/C=C/c3ccc([N+](=O)[O-])cc3)[C@@H](C)O2)[C@H](C)[C@H](O[C@H]2O[C@@H](C)C[C@@H](N(C)C)[C@@H]2O)[C@@](C)(O)C[C@H](C)CN(C)[C@@H](C)[C@H](OC(=O)NCc2ccc(OC)cc2)[C@@]1(C)O,32,8,8,0.5,8,4,2,0.25,1
CC[C@@H]1OC(=O)[C@H](C)[C@@H](O[C@@H]2C[C@](C)(OC)[C@H](O)[C@@H](C)O2)[C@@H](C)[C@@H](O[C@@H]2O[C@H](C)C[C@H](N(C)C)[C@H]2O)[C@](C)(O)C[C@@H](C)CN(C)[C@H](C)[C@@H](O)[C@]1(C)O,≥ 128,1,256,4,0.12,0.25,> 128,0.25,0.03
CC[C@H]1OC(=O)[C@@H](C)[C@H](O[C@@H]2C[C@](C)(OC)[C@H](OC(=O)NNC(=O)/C=C/c3ccc(Br)cc3)[C@@H](C)O2)[C@H](C)[C@H](O[C@H]2O[C@@H](C)C[C@@H](N(C)C)[C@@H]2O)[C@@](C)(O)C[C@H](C)CN(C)[C@@H](C)[C@H](OC(=O)NCc2ccccc2)[C@@]1(C)O,16,2,1,0.12,2,0.5,1,0.25,0.25
CC[C@@H]1OC(=O)[C@H](C)[C@@H](O[C@H]2C[C@@](C)(OC)[C@@H](OC(=O)NNC(=O)/C=C/c3cccs3)[C@H](C)O2)[C@@H](C)[C@@H](O[C@@H]2O[C@H](C)C[C@H](N(C)C)[C@H]2O)[C@](C)(O)C[C@@H](C)CN(C)[C@H](C)[C@@H](OC(=O)NCc2ccccc2)[C@]1(C)O,32,4,4,0.06,2,1,2,0.25,0.5
CC[C@@H]1OC(=O)[C@H](C)[C@@H](O[C@H]2C[C@@](C)(OC)[C@@H](OC(=O)NNC(=O)/C=C/c3ccccc3OC)[C@H](C)O2)[C@@H](C)[C@@H](O[C@@H]2O[C@H](C)C[C@H](N(C)C)[C@H]2O)[C@](C)(O)C[C@@H](C)CN(C)[C@H](C)[C@@H](OC(=O)NCc2ccccc2)[C@]1(C)O,32,2,8,0.5,2,0.5,16,0.25,0.5
CC[C@H]1OC(=O)[C@@H](C)[C@H](O[C@@H]2C[C@](C)(OC)[C@H](OC(=O)NNC(=O)/C=C/c3ccc([N+](=O)[O-])cc3)[C@@H](C)O2)[C@H](C)[C@H](O[C@H]2O[C@@H](C)C[C@@H](N(C)C)[C@@H]2O)[C@@](C)(O)C[C@H](C)CN(C)[C@@H](C)[C@H](OC(=O)NCc2ccccc2)[C@@]1(C)O,16,2,2,0.12,2,0.5,4,0.5,0.25
CC[C@H]1OC(=O)[C@@H](C)[C@H](O[C@@H]2C[C@](C)(OC)[C@H](OC(=O)NNC(=O)/C=C/c3ccc(Cl)cc3)[C@@H](C)O2)[C@H](C)[C@H](O[C@H]2O[C@@H](C)C[C@@H](N(C)C)[C@@H]2O)[C@@](C)(O)C[C@H](C)CN(C)[C@@H](C)[C@H](OC(=O)NCc2ccccc2)[C@@]1(C)O,16,4,2,0.25,2,1,4,0.5,0.5
CC[C@@H]1OC(=O)[C@H](C)[C@@H](O[C@H]2C[C@@](C)(OC)[C@@H](OC(=O)NNC(=O)/C=C/c3ccccc3)[C@H](C)O2)[C@@H](C)[C@@H](O[C@@H]2O[C@H](C)C[C@H](N(C)C)[C@H]2O)[C@](C)(O)C[C@@H](C)CN(C)[C@H](C)[C@@H](OC(=O)NCc2ccc(OC)cc2)[C@]1(C)O,32,4,8,0.25,4,1,2,0.25,0.25
CC[C@@H]1OC(=O)[C@H](C)[C@@H](O[C@H]2C[C@@](C)(OC)[C@@H](OC(=O)NNC(=O)/C=C/c3ccco3)[C@H](C)O2)[C@@H](C)[C@@H](O[C@@H]2O[C@H](C)C[C@H](N(C)C)[C@H]2O)[C@](C)(O)C[C@@H](C)CN(C)[C@H](C)[C@@H](OC(=O)NCc2ccc(OC)cc2)[C@]1(C)O,64,4,8,0.25,2,1,2,0.25,0.5
CC[C@H]1OC(=O)[C@@H](C)[C@H](O[C@@H]2C[C@](C)(OC)[C@H](OC(=O)NNC(=O)/C=C/c3ccc(OC)c(OC)c3)[C@@H](C)O2)[C@H](C)[C@H](O[C@H]2O[C@@H](C)C[C@@H](N(C)C)[C@@H]2O)[C@@](C)(O)C[C@H](C)CN(C)[C@@H](C)[C@H](OC(=O)NCc2ccc(OC)cc2)[C@@]1(C)O,64,4,8,0.25,4,2,2,0.5,0.5
CC[C@H]1OC(=O)[C@@H](C)[C@H](O[C@@H]2C[C@](C)(OC)[C@H](OC(=O)NNC(=O)/C=C/c3ccc(OC)c(OC)c3)[C@@H](C)O2)[C@H](C)[C@H](O[C@H]2O[C@@H](C)C[C@@H](N(C)C)[C@@H]2O)[C@@](C)(O)C[C@H](C)CN(C)[C@@H](C)[C@H](OC(=O)NCc2ccccc2)[C@@]1(C)O,64,4,64,2,2,0.5,64,0.25,0.06
